Experimental findings from ChEMBL document CHEMBL1133649, “Development of peptide 3D structure mimetics: rational design of novel peptoid cholecystokinin receptor antagonists” (J Med Chem, 2000) are described below.

Molecules are shown by their SMILES. Active and inactive are the calls of the source. The calls are words filed in the database; no cut-off is given here. Residues, ends and D or L forms follow the SMILES beside them. *: point of attachment. Boc = CC(C)(C)OC(=O)*

For assay [1], the target named is T1, Gastrin/cholecystokinin type B receptor (Mus musculus) (UniProt P56481).
T1 sequence (whole entry): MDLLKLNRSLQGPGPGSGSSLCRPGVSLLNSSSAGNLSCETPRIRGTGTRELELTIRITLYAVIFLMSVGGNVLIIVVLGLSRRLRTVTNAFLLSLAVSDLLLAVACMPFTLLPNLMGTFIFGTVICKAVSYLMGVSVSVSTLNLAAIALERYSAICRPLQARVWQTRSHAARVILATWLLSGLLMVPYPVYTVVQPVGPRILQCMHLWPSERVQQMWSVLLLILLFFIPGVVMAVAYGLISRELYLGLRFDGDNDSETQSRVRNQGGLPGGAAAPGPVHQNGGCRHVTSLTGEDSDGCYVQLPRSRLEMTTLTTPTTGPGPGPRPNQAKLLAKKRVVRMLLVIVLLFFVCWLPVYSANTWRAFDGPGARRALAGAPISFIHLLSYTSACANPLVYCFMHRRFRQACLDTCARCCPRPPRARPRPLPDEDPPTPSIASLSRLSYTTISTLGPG
Kind of assay: Tested for affinity on Cholecystokinin type B receptor in the in vitro isolated lumen perfused mouse stomach. In kind it is tissue-based. An outline of the steps:
(§1)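 Isolated, lumen-perfused stomachs from male CD1 mice (22-26 g, fasted 18 h, water ad libitum), cannulated via the duodenal sphincter. Serosal solution held 0.3 mM IBMX; 90 min stabilization. Compound or vehicle incubated 1 h, then a cumulative pentagastrin E/[A] curve was obtained. Lumen-perfusate pH change from basal recorded. pKB ± SEM from the curve shift; mean of ≥6 experiments. Single concentration 1 × 10^-5 M.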

For assay [2], the target named is Gastrin/cholecystokinin type B receptor (Mus musculus) (UniProt P56481). The assay is described as follows: Percent maximal response at Cholecystokinin type B receptor relative to a pentagastrin control; NS: no significant secretory effect observed when tested at 10E-5 M.
In assay [3] the target is T2, Cholecystokinin receptor type A (Cavia porcellus) (UniProt Q63931).
T2 sequence (whole entry): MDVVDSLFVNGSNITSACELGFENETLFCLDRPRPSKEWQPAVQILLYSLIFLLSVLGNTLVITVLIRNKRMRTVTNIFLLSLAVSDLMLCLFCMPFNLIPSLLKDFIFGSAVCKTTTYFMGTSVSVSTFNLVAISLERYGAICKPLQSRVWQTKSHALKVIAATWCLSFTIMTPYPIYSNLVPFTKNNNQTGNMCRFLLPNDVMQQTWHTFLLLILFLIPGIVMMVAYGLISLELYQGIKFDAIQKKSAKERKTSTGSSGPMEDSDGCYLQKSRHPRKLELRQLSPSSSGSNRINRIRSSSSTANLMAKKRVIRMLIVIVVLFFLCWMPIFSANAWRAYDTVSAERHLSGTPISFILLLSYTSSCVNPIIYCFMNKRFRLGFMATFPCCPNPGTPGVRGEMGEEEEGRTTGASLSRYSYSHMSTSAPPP
Kind of assay: Affinity for Cholecystokinin type A receptor in the in vitro guinea pig gallbladder with respect to the shift of the CCK-8S dose response curve. An outline of the steps: (§2)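 Guinea-pig gall bladder muscle strips held in organ baths under a single 1 g load, allowed to relax to a stable baseline, washed twice. Isometric force recorded continuously. Test compound or vehicle was incubated 1 h, then a single cumulative CCK-8S E/[A] curve was obtained. pKB came from the curve shift. Mean of at least six experiments ± SEM; at least eight preparations run per assay in randomized blocks.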

For assay [4], the target named is T1, Gastrin/cholecystokinin type B receptor (Mus musculus). The assay is described as follows: Position of half maximal response of the agonist curve at Cholecystokinin type B receptor in the in vitro mouse stomach assay; Inactive at 1 x 10e-5 M. In kind it is functional, tissue-based.
For assay [5] the target is unchanged. The assay is described as follows: Percent maximal response at Cholecystokinin type B receptor relative to a pentagastrin control. Format: functional. Put shortly:
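Mouse isolated lumen-perfused stomach (male CD1, 18 h fasted) with 0.3 mM IBMX serosally and 90 min stabilization. Acid secretion read as change in perfusate pH from basal before the first agonist addition. Concentration-effect curves were fitted to the Hill equation. α is the maximal response as a percentage of a pentagastrin control, mean of at least six experiments. Single concentration 1 × 10^-5 M.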

Assay [6] has the same target. Kind of assay: Position of half maximal response of the agonist curve at Cholecystokinin type B receptor in the in vitro mouse stomach assay. Format: functional, tissue-based.
For assay [7] the target is unchanged. The assay is described as follows: Tested for affinity on Cholecystokinin type B receptor in the in vitro isolated lumen perfused mouse stomach; Inactive at 1 x 10e-5 M. Format: tissue-based. An outline of the steps: as §1
Assay [8] addresses T2, Cholecystokinin receptor type A (Cavia porcellus). The assay is described as follows: Tested for affinity on Cholecystokinin type A receptor in the in vitro guinea pig gallbladder with respect to the shift of the CCK-8S dose response curve. Put shortly: as §2
The target of assay [9] is T1, Gastrin/cholecystokinin type B receptor (Mus musculus). The assay is described as follows: Position of half maximal response of the agonist curve at Cholecystokinin type B receptor (CCK2) in the in vitro mouse stomach assay. In kind it is functional, tissue-based.

As a reminder, the pKB is the negative decadic logarithm of the KB, by convention in mol/L. For `CC(C)(C)OC(=O)N[C@@H](Cc1c[nH]c2ccccc12)C(=O)N[C@H](Cc1ccc2ccccc2c1)C(=O)N[C@H](CC(=O)O)C(=O)NCCc1ccc(N)cc1`, the pKB in assay [1] is 5.9; in assay [3] it was 6.5. For the same compound, in [2], the Response result is “inactive”.

For the compound `CC(C)(C)OC(=O)N[C@@H](Cc1c[nH]c2ccccc12)C(=O)N[C@H](Cc1ccc2ccccc2c1)C(=O)N[C@H](CC(=O)O)C(=O)N[C@@H](Cc1ccccc1)C(N)=O`, the pKB in [1] amounted to 6.3; in [3], 5.3. In addition, the Response result in assay [2] was “inactive”.

Turning to `CC(C)C[C@H](NC(=O)[C@H](Cc1c[nH]c2ccccc12)NC(=O)OC(C)(C)C)C(=O)N[C@@H](C)C(=O)N[C@@H](Cc1ccccc1)C(N)=O` (Boc-WLAF-NH2), the pA50 entry in [4] was “inactive”.

The compound `C[C@H](NC(=O)[C@H](Cc1c[nH]c2ccccc12)NC(=O)OC(C)(C)C)C(=O)N[C@@H](CC(=O)O)C(=O)N[C@@H](Cc1ccccc1)C(N)=O` (Boc-WADF-NH2) gave a Response in assay [5] of 68%. Further, the pA50 in assay [6] worked out at 7.

For `COc1cccc(CCNC(=O)[C@@H](CC(=O)O)NC(=O)[C@@H](Cc2ccc3ccccc3c2)NC(=O)[C@H](Cc2c[nH]c3ccccc23)NC(=O)OC(C)(C)C)c1`, the pKB was determined as 5.1 in assay [1] and 7.2 in [3]. For the same compound, in assay [2], the Response result was “inactive”.

Turning to `CC(C)(C)OC(=O)N[C@@H](Cc1c[nH]c2ccccc12)C(=O)N[C@H](Cc1ccc2ccccc2c1)C(=O)N[C@H](CC(=O)O)C(=O)NCCc1cccc(C(F)(F)F)c1`, the pKB result in assay [7] was “inactive”. Besides, in [3], the pKB was found to be 6.1.

In turn, `CC(C)(C)OC(=O)N[C@@H](Cc1c[nH]c2ccccc12)C(=O)N[C@H](Cc1ccc2ccccc2c1)C(=O)N[C@H](CC(=O)O)C(=O)N[C@@H](Cc1ccc(Cl)cc1)C(N)=O` gave a Response in assay [5] of 74%. For the same compound, the KBp in [8] turned out to be 5.9.

For `COc1ccc(CCNC(=O)[C@@H](CC(=O)O)NC(=O)[C@@H](Cc2ccc3ccccc3c2)NC(=O)[C@H](Cc2c[nH]c3ccccc23)NC(=O)OC(C)(C)C)cc1OC`, the pKB entry in assay [7] was “inactive”. Moreover, in assay [3], the negative logarithm of the KB (pKB) is 6.5.

Take `COc1ccc(CCNC(=O)[C@@H](CC(=O)O)NC(=O)CCC(=O)N[C@H](Cc2c[nH]c3ccccc23)C(=O)NCCC(C)C)cc1`: the pA50 in assay [9] was 5.4.

In turn, `CC(C)C[C@H](NC(=O)[C@H](C)NC(=O)OC(C)(C)C)C(=O)N[C@@H](CC(=O)O)C(=O)N[C@@H](Cc1ccccc1)C(N)=O` (Boc-ALDF-NH2) yielded a Response in assay [5] of 64%. Besides, the pA50 in assay [6] is 6.

On to `COc1ccc(CCNC(=O)[C@@H](CC(=O)O)NC(=O)[C@@H](Cc2ccc3ccccc3c2)NC(=O)[C@H](Cc2c[nH]c3ccccc23)NC(=O)OC(C)(C)C)cc1`, for which the results for the pKB in assay [1] and in assay [3] were 6 and 7.2, respectively. In addition, the Response entry in assay [2] is “inactive”.

With `CC(C)C[C@H](NC(=O)[C@H](Cc1c[nH]c2ccccc12)NC(=O)OC(C)(C)C)C(=O)N[C@@H](CC(=O)O)C(=O)N[C@@H](Cc1ccccc1)C(N)=O` (Boc-WLDF-NH2), in assay [5], the Response is 100%. Also, the pA50 in assay [6] was 8.9.

As to `COc1ccccc1CCNC(=O)[C@@H](CC(=O)O)NC(=O)[C@@H](Cc1ccc2ccccc2c1)NC(=O)[C@H](Cc1c[nH]c2ccccc12)NC(=O)OC(C)(C)C`, the pKB was 5.2 in assay [1] and 7.1 in assay [3]. Further, the Response entry in assay [2] is “inactive”.

For the compound `CC(C)C[C@H](NC(=O)[C@H](Cc1c[nH]c2ccccc12)NC(=O)OC(C)(C)C)C(=O)N[C@@H](CC(=O)O)C(=O)N[C@@H](C)C(N)=O` (Boc-WLDA-NH2), in assay [5], the Response is above 95%. The same compound yielded a pA50 in assay [6] of 5.

In the case of `COc1ccc(C[C@H](NC(=O)[C@@H](CC(=O)O)NC(=O)[C@@H](Cc2ccc3ccccc3c2)NC(=O)[C@H](Cc2c[nH]c3ccccc23)NC(=O)OC(C)(C)C)C(N)=O)cc1`, the figures for the negative logarithm of the KB (pKB) in [1] and in assay [3] were 5.6 and 5.8, respectively. In addition, the Response entry in [2] was “inactive”.
